Assay results reported in ChEMBL document CHEMBL4834471 (J Med Chem, 2021).
Active and inactive are the calls of the source. The rule behind the calls is not given here.

Experiments:
Mus musculus [1] = test: Antiinflammatory activity BALB/c mouse assessed as inhibition of carbachol-induced bronchial reactivity at 10 mg/kg, po administered on day 0 and 7 and measured upto 21 days; assay type: functional, organism-based; conditions: time day <=21
HepaRG = test: Induction of CYP3A4 expression in human HepaRG cells at 0.1 to 10 uM incubated for 48 hrs by fluorescence based assay; assay type: functional, cell-based; conditions: dose 0.1-10 µM
Summary of the method: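 Differentiated HepaRG cells treated for 48 h; CYP3A4-expressing cells visualized by fluorescence imaging at 20× magnification; n = 3 independent experiments, with n = 9 for untreated cells.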

[2] = molecular target: T1, Prostaglandin E synthase (Homo sapiens) (UniProt O14684); test: Inhibition of mPGES-1 activity in IL-1beta treated human A549 cells assessed as reduction in PGE2 formation at 10 uM using PGH2 as substrate preincubated for 15 mins followed by substrate addition and measured after 1 min; assay type: cell-based; conditions: time 16.0 min
T1 sequence (whole entry): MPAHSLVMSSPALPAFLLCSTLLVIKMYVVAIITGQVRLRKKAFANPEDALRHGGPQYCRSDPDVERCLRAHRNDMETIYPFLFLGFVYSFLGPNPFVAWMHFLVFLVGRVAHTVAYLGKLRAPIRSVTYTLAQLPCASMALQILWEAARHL

[3] = molecular target: T2, Polyunsaturated fatty acid lipoxygenase ALOX12 (Homo sapiens) (UniProt P18054); test: Inhibition of 12-LOX in human PMNL assessed as reduction in 12-LOX product formation at 10 uM treated with AA and A23187 by RP-HPLC method; assay type: tissue-based
T2 sequence (whole entry): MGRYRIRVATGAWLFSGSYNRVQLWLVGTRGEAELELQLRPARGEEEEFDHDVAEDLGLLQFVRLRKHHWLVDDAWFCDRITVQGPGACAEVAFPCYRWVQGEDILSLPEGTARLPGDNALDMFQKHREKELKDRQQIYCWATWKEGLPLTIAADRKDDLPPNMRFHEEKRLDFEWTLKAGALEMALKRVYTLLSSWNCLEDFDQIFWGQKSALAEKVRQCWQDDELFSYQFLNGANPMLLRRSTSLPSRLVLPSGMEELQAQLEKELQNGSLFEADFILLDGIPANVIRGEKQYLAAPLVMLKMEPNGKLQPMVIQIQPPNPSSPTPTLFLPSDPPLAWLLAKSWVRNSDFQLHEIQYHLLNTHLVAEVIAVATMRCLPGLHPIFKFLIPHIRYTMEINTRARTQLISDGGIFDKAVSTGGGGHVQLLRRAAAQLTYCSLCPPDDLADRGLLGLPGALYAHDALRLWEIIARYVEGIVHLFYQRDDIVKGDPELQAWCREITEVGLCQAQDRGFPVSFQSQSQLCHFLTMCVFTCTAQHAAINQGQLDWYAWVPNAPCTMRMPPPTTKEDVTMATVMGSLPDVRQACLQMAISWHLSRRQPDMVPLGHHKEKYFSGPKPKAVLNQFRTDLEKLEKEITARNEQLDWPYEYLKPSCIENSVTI

[4] = molecular target: T3, Bifunctional epoxide hydrolase 2 (Homo sapiens) (UniProt P34913); test: Inhibition of recombinant human sEH expressed in Sf9 insect cells at 10 uM using PHOME as substrate preincubated for 10 mins followed by substrate addition and measured after 60 mins by fluorescence microplate method; conditions: time 70.0 min
T3 sequence (whole entry): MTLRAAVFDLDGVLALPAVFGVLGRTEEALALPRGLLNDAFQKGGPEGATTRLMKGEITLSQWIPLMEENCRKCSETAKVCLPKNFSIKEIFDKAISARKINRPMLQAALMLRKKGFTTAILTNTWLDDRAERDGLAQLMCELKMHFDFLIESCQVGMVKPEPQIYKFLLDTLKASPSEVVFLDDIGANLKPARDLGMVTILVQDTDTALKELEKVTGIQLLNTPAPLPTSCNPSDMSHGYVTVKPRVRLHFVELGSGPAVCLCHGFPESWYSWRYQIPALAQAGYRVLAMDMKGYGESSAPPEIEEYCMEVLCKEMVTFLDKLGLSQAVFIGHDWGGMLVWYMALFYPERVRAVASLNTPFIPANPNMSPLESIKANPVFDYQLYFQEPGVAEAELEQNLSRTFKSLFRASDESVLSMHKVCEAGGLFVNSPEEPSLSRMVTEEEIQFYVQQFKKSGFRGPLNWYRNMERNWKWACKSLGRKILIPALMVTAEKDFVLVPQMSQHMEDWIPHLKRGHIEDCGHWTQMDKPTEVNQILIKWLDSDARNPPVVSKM

Keratinocyte [5] = test: Antiinflammatory activity in cytokine cocktail-induced reconstructed human epidermis model assessed as attenuation of epidermal disorganization at 5 to 25 uM after 4 days by HE staining based assay; assay type: functional, cell-based; conditions: dose 5-25 µM, time 4.0 day
Summary of the method: (§1)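 Reconstructed human epidermis exposed to compound and stressed with a cytokine cocktail for 4 days. Readouts: IL-8 in growth medium, H&E morphology, transepidermal water loss, stratum corneum permeability to Lucifer yellow with DAPI nuclear stain, and surface pH. n = 2–3 independent experiments.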

Keratinocyte [6] = test: Antiinflammatory activity in cytokine cocktail-induced reconstructed human epidermis model assessed as improved skin barrier functions at 5 to 25 uM after 4 days; assay type: functional, cell-based; conditions: dose 5-25 µM, time 4.0 day; summary of the method: as §1
Mus musculus [7] = test: Antiinflammatory activity in zymosan-induced CD-1 mouse peritonitis model assessed as reduction in LTB4 level at 10 mg/kg, ip preincubated with compound for 30 mins followed by zymosan addition and measured after 4 hrs by ELISA; assay type: functional, organism-based; conditions: time 270.0 min
Summary of the method: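 Zymosan peritonitis with compound 10 mg/kg i.p. Vascular permeability assessed at 30 min after zymosan. Exudate LTB4 (ELISA) and peritoneal immune cell infiltration assessed at 4 h. Two-tailed unpaired t-test of log data.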

Mus musculus [8] = test: Antiinflammatory activity in zymosan-induced CD-1 mouse peritonitis model assessed as reduction in 5-LOX product level at 10 mg/kg, po preincubated with compound for 60 mins followed by zymosan addition and measured after 30 mins; assay type: functional, organism-based; conditions: time 90.0 min
Summary of the method: (§2)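 Oral dosing at 10 mg/kg in zymosan peritonitis; mice killed 30 min after zymosan. Peritoneal exudate lipid mediators and fatty acids profiled by UPLC-MS/MS, with LTC4 measured by ELISA; results expressed as fold change versus vehicle.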

Mus musculus [9] = test: Antiinflammatory activity in zymosan-induced CD-1 mouse peritonitis model assessed as reduction in LOX derived metabolites at 10 mg/kg, po preincubated with compound for 60 mins followed by zymosan addition and measured after 30 mins; assay type: functional, organism-based; conditions: time 90.0 min; summary of the method: as §2
Mus musculus [10] = test: Antiinflammatory activity in zymosan-induced CD-1 mouse peritonitis model assessed as increase in RvE3 levels at 10 mg/kg, po preincubated with compound for 60 mins followed by zymosan addition and measured after 30 mins by UPLC-MS/MS analysis; assay type: functional, organism-based; conditions: time 90.0 min; summary of the method: as §2

inhibition [2]: Active
inhibition [3]: inactive
inhibition [4]: inactive
Compound: C/C(=C\CC/C(C)=C/CC[C@]1(C)CCc2c(C)c(O)c(C)c(C)c2O1)CCC=C(CO)CO
Activity (Mus musculus [1]): Active
Activity (HepaRG): inactive
Activity (Keratinocyte [5]): Active
Activity (Keratinocyte [6]): Active
Activity (Mus musculus [7]): Active
Activity (Mus musculus [8]): Active
Activity (Mus musculus [9]): Active
Activity (Mus musculus [10]): Active
